Assay [1] concerns HMEC-1. As to the kind of experiment: (§1) Cytoprotective activity against ultraviolet irradiation oxidized LDL-induced cytotoxicity in HMEC1 cells assessed as residual cell survival at 10 uM for 24 hrs by MTT assay relative to control. In kind it is functional. Particulars: Homo sapiens. The procedure, abridged:
(§2)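 HMEC-1 were exposed to UV-C-oxidized LDL. LDL at 2 mg apoB/mL with 2 µmol/L CuSO₄ was irradiated for 2 h at 254 nm, then added to the medium at 200 µg apoB/mL together with the compound. MTT viability was read after 24 h, as % of unstimulated cells in LDL-free medium. Each value is the mean of four determinations.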

The subject of assay [2] is HMEC-1. As to the kind of experiment: Protection against oxidized LDL-induced cytotoxicity in HMEC1 cells assessed as residual cell viability after 24 hrs by MTT assay relative to control. In kind it is functional, Homo sapiens. The gist of the method: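 HMEC-1 exposed 6 h at 37 °C to native LDL (100 µg apoB/mL) with 1 µM CuSO4 in serum-free RPMI, with or without agent (10 µM, DMSO <0.1%); toxicity of the cell-oxidized LDL read by MTT after 24 h, as % of unstimulated cells kept in fresh RPMI without LDL or antioxidant.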
(Formazan colour is commonly taken as a measure of viable cells.)

Assay [3] in a line: Antioxidant activity in HMEC1 cells assessed as inhibition of LDL oxidation at 10 uM after 6 hrs by TBARS assay relative to control. In kind it is functional, Homo sapiens, HMEC-1. Also on record: scale not given: the % may be the effect or the level left. The procedure, abridged:
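HMEC-1 (sparse proliferative) in serum-free RPMI-1640 with native LDL 100 µg apoB/mL and CuSO4 1 µM, 37 °C, 6 h; compounds added from DMSO (<0.1% final) at 10 µM just before oxidation, in duplicate. TBARS in medium measured fluorimetrically; expressed as % of TBARS with cells and no agent.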

A short description of assay [4]: as §1. The class given is functional, Homo sapiens, HMEC-1. The procedure, abridged: as §2
Assay [5] relates to HMEC-1. As to the kind of experiment: Cytoprotective activity against ultraviolet irradiation oxidized LDL and 4-hydroxynonenal-induced cytotoxicity in HMEC1 cells assessed as cell survival at 10 uM after 24 hrs relative to control. The class given is functional, cell-based. Particulars: Homo sapiens. The procedure, abridged: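 HMEC-1 were exposed to 4-HNE added directly to the medium, or to UV-oxidized LDL. For the oxidized LDL, LDL at 2 mg apoB/mL with 2 µmol/L CuSO₄ was irradiated with UV-C (254 nm) for 2 h and then added at 200 µg apoB/mL. Compounds were present during exposure. Viability was read by MTT after 24 h, as % of cells in LDL-free medium. Each value is the mean of four determinations.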

Another assay has as its system U-937. The assay is described as follows: Inhibition of foam cell formation in LDL exposed human U937 cells assessed as accumulation of red O-stained lipid droplets at 10 uM for 14 hrs by nile red fluorescence assay. The class given is functional, cell-based. The gist of the method:
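U937 grown in RPMI with 10% FCS were used at subconfluence. They were incubated for 14 h in fresh RPMI containing native LDL (100 µg/mL), 1 µM CuSO₄ and agent (10 µM). Cells were fixed in 10% paraformaldehyde, stained with 0.5 µg/mL Nile Red, scraped and read fluorometrically (ex 460/em 550 nm). Parallel slides were stained with oil red O and hematoxylin and examined microscopically. Data are the mean of three experiments.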

Assay [6] concerns HMEC-1. As to the kind of experiment: Inhibition of 4-hydroxynonenal-induced carbonyl stress in HMEC1 cells assessed as prevention of increase in carbonylated protein level at 10 uM relative to control. In kind it is functional, cell-based. The settings on record: Homo sapiens. The gist of the method:
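HMEC-1 were incubated overnight with 50 µM 4-HNE in FCS-free RPMI-1640 with the compound, then washed, scraped and pelleted. Protein was derivatized for 1 h at room temperature with 0.1% DNPH in 2 M HCl, precipitated with TCA, and washed with ethanol/ethyl acetate. It was dissolved in 8 M guanidine buffer (pH 7.4) and read at 365 nm. Results are % of unstimulated control, mean of four experiments.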

Active and inactive are the calls of the source. The calls are words filed in the database; no cut-off is given here.

As for `CCOP(=O)(/C=C/c1cc(OC)c(O)c(-c2cc(/C=N/Nc3nncc4ccccc34)cc(OC)c2O)c1)OCC.Cl`, the result in the assay on HMEC-1 [1] was Active. In addition, the Activity amounted to 61.2% in the assay on HMEC-1 [2] and 4.1% in assay [3].

For the compound `COc1cc(/C=N/Nc2nncc3ccccc23)cc(-c2cc(/C=N/Nc3nncc4ccccc34)cc(OC)c2O)c1O.Cl`, the results for the Activity (in assay [4]; in the assay with HMEC-1 [2]; in assay [3]) were 80%, 82% and 2.8%, respectively. The outcome in the assay on HMEC-1 [5], with U-937 and in the assay with HMEC-1 [6] was Active.

As for `CCOP(=O)(/C=C/c1cc(OC)c(O)c(-c2cc(C=O)cc(OC)c2O)c1)OCC`, the Activity with HMEC-1 [2] was 63.5%; in assay [3], 67.5%.

For the compound `CCOP(=O)(/C=C/c1cc(OC)c(O)c(-c2cc(/C=N/NC(=O)c3ccncc3)cc(OC)c2O)c1)OCC`, the Activity in the assay with HMEC-1 [2] worked out at 31.2%; in assay [3], 67.5%.

In the case of `COc1cc(C=O)cc(-c2cc(C=O)cc(OC)c2O)c1O`, the Activity in the assay with HMEC-1 [2] turned out to be 40.5%; in assay [3] it was 86.2%.

`Cc1c(C)c2c(c(C)c1O)CC[C@@](C)(CCC[C@H](C)CCC[C@H](C)CCCC(C)C)O2` [ALPHA-TOCOPHEROL]: the figures for the Activity (in the assay with HMEC-1 [2]; in assay [3]) were 29% and 55%, respectively.

As for `CC(C)(Sc1cc(C(C)(C)C)c(O)c(C(C)(C)C)c1)Sc1cc(C(C)(C)C)c(O)c(C(C)(C)C)c1` [PROBUCOL], the Activity in the assay with HMEC-1 [2] worked out at 92%; in assay [3], 10%.

For `CCOP(=O)(/C=C/c1cc(OC)c(O)c(-c2cc(/C=C/P(=O)(OCC)OCC)cc(OC)c2O)c1)OCC`, the results for the Activity (in the assay on HMEC-1 [2]; in assay [3]) were 66% and 67.4%, respectively. Further, the outcome in the assay on U-937 was Active.

Consider `COc1cc(/C=N/NC(=O)c2ccncc2)cc(-c2cc(/C=N/NC(=O)c3ccncc3)cc(OC)c2O)c1O`, for which the figures for the Activity (with HMEC-1 [2]; in assay [3]) were 13.5% and 83%, respectively. Besides, in the assay with HMEC-1 [6], the outcome was inactive.

Values taken from ChEMBL document CHEMBL1150353, “Development of novel antiatherogenic biaryls: design, synthesis, and reactivity” (2008).
